Assay results as given in ChEMBL document CHEMBL4038284, “Synthesis of novel quinoline-based 4,5-dihydro-1H-pyrazoles as potential anticancer, antifungal, antibacterial and antiprotozoal agents” (Eur J Med Chem, 2017).
Values after ≈ are worked out from the molar mass of the structure shown. Active and inactive are the calls of the source. The rule behind the calls is not given here.

What was measured:
[1] = tested on: BT-549; experiment: Growth inhibition of human BT549 cells at 10 uM incubated for 48 hrs by sulforhodamine B assay; assay type: functional, cell-based
Summary of the method: (§1)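 NCI 60-cell-line screen at a single 10 µM dose. Cells in RPMI-1640 with 5% FBS and 2 mM L-glutamine, pre-incubated 24 h, then treated for 48 h at 37 °C. TCA fixation, sulforhodamine B staining, absorbance at 515 nm. Percentage growth calculated against time-zero and untreated controls.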

[2] = tested on: Candida albicans; experiment: Growth inhibition of Candida albicans ATCC 10231 at 250 ug/ml incubated for 48 hrs under dark condition by broth microdilution method relative to control; assay type: functional; settings: ATCC 10231, 48 h, read-out: GI
Summary of the method: (§2)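 CLSI M27-A3 broth microdilution in RPMI-1640, DMSO ≤1%. Inoculum 1-5 × 10^3 CFU/mL. Incubated 48 h at 30 °C, dark. % inhibition = 100 − (OD405 test − sterility control)/(OD405 growth control − sterility control), with growth and sterility control wells. Triplicate.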

[3] = tested on: CCRF-CEM; experiment: Growth inhibition of human CCRF-CEM cells at 10 uM incubated for 48 hrs by sulforhodamine B assay; assay type: functional, cell-based; summary of the method: as §1
[4] = tested on: Klebsiella pneumoniae; experiment: Antibacterial activity against carbapenemase positive Klebsiella pneumoniae BAA 1705 after 24 hrs by resazurin dye based microdilution assay; assay type: functional; settings: BAA 1705, 24 h
Summary of the method: (§3)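 MIC taken as the lowest concentration giving visible inhibition and/or by resazurin (1 mg/mL). Gentamicin was the control. Run in duplicate, repeated at least three times.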

[5] = tested on: RXF 393; experiment: Growth inhibition of human RXF393 cells at 10 uM incubated for 48 hrs by sulforhodamine B assay; assay type: functional, cell-based
Summary of the method: (§4)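 NCI 60-line panel, single 10 μM dose. Cells were grown in RPMI-1640 with 5% FBS and 2 mM L-glutamine and pre-incubated 24 h before compound addition (DMSO stock). Exposure was 48 h at 37 °C, 5% CO2. Cells were fixed with cold TCA (10% final), stained with 0.4% SRB, bound dye dissolved in 10 mM Tris base, A515 read. Growth was taken relative to time-zero and untreated control plates.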

[6] = tested on: Candida albicans; experiment: Growth inhibition of Candida albicans ATCC 10231 at 31.25 ug/ml incubated for 48 hrs under dark condition by broth microdilution method relative to control; assay type: functional; settings: ATCC 10231, 48 h, read-out: GI; summary of the method: as §2
[7] = tested on: Staphylococcus aureus; experiment: Antibacterial activity against methicillin-resistant Staphylococcus aureus ATCC 43300 after 24 hrs by resazurin dye based microdilution assay; assay type: functional; settings: ATCC 43300, 24 h
Summary of the method: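 Broth microdilution in Mueller Hinton broth, inoculum 5 × 10^5 – 8 × 10^5. Compound stocks diluted in MHB with 5% DMSO and 0.1% Tween 80. Incubation 24 h at 35-37 °C. MIC is the lowest concentration with visible growth inhibition and/or by resazurin (1 mg/mL) read-out. Gentamicin as control. Run in duplicate, replicated at least three times.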

[8] = tested on: Candida albicans; experiment: Antifungal activity against Candida albicans ATCC 10231 incubated for 48 hrs under dark condition by broth microdilution method; assay type: functional; settings: ATCC 10231, 48 h
Summary of the method: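 CLSI M27-A3 broth microdilution in RPMI-1640, DMSO ≤1%, compounds at 250-0.98 µg/mL final. Inoculum 1-5 × 10^3 CFU/mL. Incubated 48 h at 30 °C in a moist dark chamber, read at OD405. MIC80 and MIC50 taken from % inhibition dose-response curves (mean ± SEM, triplicate). Amphotericin B was the positive control.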

[9] = tested on: Cryptococcus neoformans; experiment: Growth inhibition of Cryptococcus neoformans ATCC 32264 at 15.62 ug/ml incubated for 48 hrs under dark condition by broth microdilution method relative to control; assay type: functional; settings: ATCC 32264, 48 h, read-out: GI; summary of the method: as §2
[10] = tested on: HCC 2998; experiment: Growth inhibition of human HCC2998 cells at 10 uM incubated for 48 hrs by sulforhodamine B assay; assay type: functional, cell-based; summary of the method: as §1
[11] = tested on: Cryptococcus neoformans; experiment: Growth inhibition of Cryptococcus neoformans ATCC 32264 at 3.4 ug/ml incubated for 48 hrs under dark condition by broth microdilution method relative to control; assay type: functional; settings: ATCC 32264, 48 h, read-out: GI
[12] = tested on: EKVX; experiment: Growth inhibition of human EKVX cells at 10 uM incubated for 48 hrs by sulforhodamine B assay; assay type: functional, cell-based; summary of the method: as §1
[13] = tested on: SF-539; experiment: Growth inhibition of human SF539 cells at 10 uM incubated for 48 hrs by sulforhodamine B assay; assay type: functional, cell-based; summary of the method: as §4
[14] = tested on: Cryptococcus neoformans; experiment: Growth inhibition of Cryptococcus neoformans ATCC 32264 at 125 ug/ml incubated for 48 hrs under dark condition by broth microdilution method relative to control; assay type: functional; settings: ATCC 32264, 48 h, read-out: GI; summary of the method: as §2
[15] = tested on: SNB-19; experiment: Growth inhibition of human SNB19 cells at 10 uM incubated for 48 hrs by sulforhodamine B assay; assay type: functional, cell-based
Summary of the method: (§5)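 NCI-60 single-dose screen at 10 µM for 48 h. Cells were grown in RPMI-1640 with 5% FBS and 2 mM L-glutamine and preincubated 24 h before compound. Time-zero plates were TCA-fixed at compound addition. After exposure, cells were TCA-fixed, stained with SRB and read at 515 nm. Percentage growth was calculated against time-zero and untreated-control absorbances.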

[16] = tested on: A498; experiment: Growth inhibition of human A498 cells at 10 uM incubated for 48 hrs by sulforhodamine B assay; assay type: functional, cell-based; summary of the method: as §1
[17] = tested on: Candida albicans; experiment: Growth inhibition of Candida albicans ATCC 10231 at 7.8 ug/ml incubated for 48 hrs under dark condition by broth microdilution method relative to control; assay type: functional; settings: ATCC 10231, 48 h, read-out: GI; summary of the method: as §2
[18] = tested on: NCI/ADR-RES; experiment: Growth inhibition of human NCI/ADR-RES cells at 10 uM incubated for 48 hrs by sulforhodamine B assay; assay type: functional, cell-based; summary of the method: as §4
[19] = tested on: Candida albicans; experiment: Growth inhibition of Candida albicans ATCC 10231 at 62.5 ug/ml incubated for 48 hrs under dark condition by broth microdilution method relative to control; assay type: functional; settings: ATCC 10231, 48 h, read-out: GI; summary of the method: as §2
[20] = tested on: Leishmania panamensis; experiment: Antileshmanial activity against EpiR/GFP fused Leishmania panamensis MHOM/CO/87/UA140 intracellular amastigotes infected in human […] cells after 72 hrs by flow cytometric method; assay type: functional, cell-based; settings: MHOM/CO/87/UA140, 72 h
Summary of the method: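 PMA-treated U-937 cells (3 × 10^5 cells/mL) infected with stationary-phase GFP L. panamensis promastigotes (15:1), 3 h at 34 °C, then washed. After 24 h, compounds added at 50, 12.5, 3.125 and 0.78 µg/mL for 72 h at 37 °C. EC50 by Probit; triplicate, two experiments.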

[21] = tested on: COLO 205; experiment: Growth inhibition of human COLO205 cells at 10 uM incubated for 48 hrs by sulforhodamine B assay; assay type: functional, cell-based; summary of the method: as §1
[22] = tested on: SR; experiment: Growth inhibition of human SR cells at 10 uM incubated for 48 hrs by sulforhodamine B assay; assay type: functional, cell-based; summary of the method: as §5
[23] = tested on: SK-MEL-5; experiment: Growth inhibition of human SK-MEL-5 cells at 10 uM incubated for 48 hrs by sulforhodamine B assay; assay type: functional, cell-based; summary of the method: as §5
[24] = tested on: RPMI-8226; experiment: Growth inhibition of human RPMI8226 cells at 10 uM incubated for 48 hrs by sulforhodamine B assay; assay type: functional, cell-based; summary of the method: as §4
[25] = tested on: PC-3; experiment: Growth inhibition of human PC3 cells at 10 uM incubated for 48 hrs by sulforhodamine B assay; assay type: functional, cell-based; summary of the method: as §4
[26] = tested on: Staphylococcus aureus; experiment: Antibacterial activity against vancomycin-intermediate Staphylococcus aureus after 24 hrs by resazurin dye based microdilution assay; assay type: functional; summary of the method: as §3
[27] = tested on: 786-0; experiment: Growth inhibition of human 786-0 cells at 10 uM incubated for 48 hrs by sulforhodamine B assay; assay type: functional, cell-based; summary of the method: as §1

Structure (SMILES) | growth inhibition (GI) [1] | inhibition of growth at 250 µg/mL [2] | growth inhibition (GI) [3] | MIC [4] | growth inhibition (GI) [5] | inhibition of growth at 31.25 µg/mL [6] | MIC [7] | MIC50 [8] | MIC80 [8] | inhibition of growth at 15.62 µg/mL [9] | growth inhibition (GI) [10] | inhibition of growth at 3.4 µg/mL [11] | growth inhibition (GI) [12] | growth inhibition (GI) [13] | inhibition of growth at 125 µg/mL [14] | growth inhibition (GI) [15] | inhibition of growth at 7.8 µg/mL [17] | inhibition of growth at 62.5 µg/mL [19] | EC50 [20] | MIC [26] | further results
COc1ccc(C2=NN(C=O)C(c3cccc(Nc4ccnc5cc(Cl)ccc45)c3)C2)cc1 (configuration not stated) | Active | 34.5% | Active | > 1000 mg/L | Active | 14.7% | > 1000 mg/L | ≥ 250 mg/L | ≥ 250 mg/L | 23.6% | Active | 4.06% | Active | Active | 52.5% | Active | 7.43% | 20.1% | 33.1 mg/L (≈ 72.5 µM) | > 1000 mg/L | growth inhibition (GI) [16]: Active; growth inhibition (GI) [18]: Active; growth inhibition (GI) [21]: Active; growth inhibition (GI) [22]: Active; growth inhibition (GI) [23]: Active; growth inhibition (GI) [24]: Active; growth inhibition (GI) [25]: Active; growth inhibition (GI) [27]: Active
Clc1ccc(C2=NN(c3ccc(Cl)cc3)C(c3cccc(Nc4ccnc5cc(Cl)ccc45)c3)C2)cc1 (configuration not stated) | inactive | 40.4% | inactive | > 1000 mg/L | inactive | 7.02% | > 1000 mg/L | ≥ 250 mg/L | ≥ 250 mg/L | 23.1% | inactive | 17.4% | inactive | inactive | 46% | inactive | 2.96% | 11.8% | 91.4 mg/L (≈ 168 µM) | > 1000 mg/L | growth inhibition (GI) [16]: inactive; growth inhibition (GI) [18]: inactive; growth inhibition (GI) [21]: inactive; growth inhibition (GI) [22]: inactive; growth inhibition (GI) [23]: inactive; growth inhibition (GI) [24]: inactive; growth inhibition (GI) [25]: inactive; growth inhibition (GI) [27]: inactive
O=CN1N=C(c2ccc(Cl)cc2)CC1c1cccc(Nc2ccnc3cc(Cl)ccc23)c1 (configuration not stated) | Active | 67.5% | Active | > 1000 mg/L | Active | 24.5% | > 1000 mg/L | 250 mg/L (≈ 542 µM) | ≥ 250 mg/L | 44% | Active | 37.7% | Active | Active | 75.7% | Active | 12% | 28.2% | 281 mg/L (≈ 609 µM) | > 1000 mg/L | growth inhibition (GI) [16]: Active; growth inhibition (GI) [18]: Active; growth inhibition (GI) [21]: Active; growth inhibition (GI) [22]: Active; growth inhibition (GI) [23]: Active; growth inhibition (GI) [24]: Active; growth inhibition (GI) [25]: Active; growth inhibition (GI) [27]: Active
O=Cc1cccc(Nc2ccnc3cc(Cl)ccc23)c1 |  | 59.2% |  | 250 mg/L (≈ 884 µM) |  | 10.6% | 500 mg/L (≈ 1770 µM) | 250 mg/L (≈ 884 µM) | ≥ 250 mg/L | 9.47% |  | 5.03% |  |  | 38.5% |  | 1.48% | 19.6% | 0.96 mg/L (≈ 3.4 µM) | 125 mg/L (≈ 442 µM) | 
